{"data": "Assay results gathered from unrelated publications", "SCN1A": "Sodium channel protein type 1 subunit alpha (SCN1A, Homo sapiens, UniProt P35498)"}
{"SMILES": "CNc1ncc2c(/C=C/C(=O)N3CCC(OC)CC3)nn(Cc3cccc(C(F)(F)F)c3)c2n1", "target": "Cyclin-dependent kinase 5, with p35 (CDK5, Homo sapiens, UniProt Q00535)", "assay": "enzyme activity, inhibitor, radiometric", "setting": "1 µM", "quantity": "remaining activity", "result": "89%"}
{"SMILES": "CC(=O)c1c(C)c2cnc(Nc3ccc(N4CCNCC4)cn3)nc2n(C2CCCC2)c1=O", "target": "Cyclin-dependent kinase 5, with p25 (CDK5, Homo sapiens, UniProt Q00535)", "assay": "enzyme activity, inhibitor, ADP detection", "setting": "1 µM", "quantity": "activity vs control", "result": "97%"}
{"SMILES": "C[C@@H]1CC2=C(CN1Cc1cccc(C#N)c1)C(=O)N(Cc1ccc(Br)cc1)C1=NCCN12", "target": "ATP-dependent Clp protease proteolytic subunit, mitochondrial (CLPP, Homo sapiens, UniProt Q16740)", "assay": "thermal stability, DSF", "setting": "670 µM", "quantity": "ΔTm", "result": "17.7 °C"}
{"SMILES": "C=CC(=O)N1CCC(COCC(=O)N2CCN(c3nc(-c4cnc(N)nc4C(F)F)nc(N4CCOC[C@@H]4C)n3)CC2)CC1", "target": "Mitotic checkpoint serine/threonine-protein kinase BUB1 (BUB1, Homo sapiens, UniProt O43683)", "assay": "binding, competition with immobilised ligand", "setting": "1 µM", "quantity": "remaining binding", "result": "93%"}
{"SMILES": "CCCN1C[C@H](CSC)C[C@@H]2c3cccc4[nH]cc(c34)C[C@H]21", "target": "SCN1A", "assay": "ion current, inhibitor, patch clamp", "setting": "30 µM", "quantity": "inhibition", "result": "89.1%"}
{"SMILES": "Cc1cc([C@@H](C)Nc2ccccc2C(=O)O)c2nc(N3CCC(F)(F)CC3)c(C#N)c(=O)n2c1", "target": "High affinity nerve growth factor receptor (NTRK1, Homo sapiens, UniProt P04629)", "assay": "binding, competition with immobilised ligand", "setting": "10 µM", "quantity": "remaining binding", "result": "97%"}
{"SMILES": "CC(C)NCC(O)COc1cccc2ccccc12 (stereo not shown)", "target": "SCN1A", "assay": "ion current, inhibitor, patch clamp", "setting": "10 µM", "quantity": "inhibition", "result": "16.4%"}
{"SMILES": "C[C@H]1O[C@H](O[C@H]2[C@H](O)[C@@H](O)[C@@H](O[C@H]3[C@H](O)[C@@H](O)C(O)O[C@@H]3CO)O[C@@H]2CO)[C@H](O)[C@@H](O)[C@@H]1N[C@H]1C=C(CO)[C@@H](O)[C@H](O)[C@H]1O (stereo partly shown)", "target": "Alpha-glucosidase MAL12 (MAL12, Saccharomyces cerevisiae S288c, UniProt P53341)", "assay": "enzyme activity, inhibitor, absorbance", "setting": "1000 µg/mL", "quantity": "inhibition", "result": "80.6%"}
{"SMILES": "Nc1c(Br)cc(Br)cc1CN[C@H]1CC[C@H](O)CC1", "target": "SCN1A", "assay": "ion current, inhibitor, patch clamp", "setting": "10 µM", "quantity": "inhibition", "result": "33.3%"}
{"SMILES": "COc1cc(-c2cncc3c2CN(C)Cc2cc(N4CCNCC4)ccc2-3)cc(OC)c1OC", "target": "Focal adhesion kinase 1 (PTK2, Homo sapiens, UniProt Q05397)", "assay": "enzyme activity, inhibitor", "setting": "1 µM", "quantity": "remaining activity", "result": "102%"}
